Laboratory results published in ChEMBL document CHEMBL1124798, “Design of peptidomimetic delta opioid receptor antagonists using the message-address concept” (J Med Chem, 1990).
pKi: −log10 of the molar value.

Experiments:
[1] = target: Delta-type opioid receptor (Mus musculus) (UniProt P32300); experiment: Opioid receptor delta 1 antagonistic activity was measured by the displacement of DADLE in the mouse vas deferens at tha concentration of 200 nM; type: functional
Summary of the method: (§1)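 Mouse vas deferens. Antagonist (nM, as stated on line) incubated with the preparation 15 min before testing. δ agonist [D-Ala2,D-Leu5]enkephalin.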

[2] = target: Kappa-type opioid receptor (Cavia porcellus) (UniProt P41144); experiment: Opioid receptor kappa 1 antagonistic activity was measured by the displacement of ethylketazocine in the guinea pig ileum at a concentration of 100 nM; type: functional, tissue-based
Summary of the method: (§2)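 Guinea pig ileum. Antagonist (nM, as stated on line) incubated 15 min before testing. Agonists: morphine (μ) and ethylketazocine (κ).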

[3] = target: Delta-type opioid receptor (Mus musculus) (UniProt P32300); experiment: Antagonist potency was determined as the ratio of [antagonist] to (IC50 ratio-1) for opioid receptor delta 1; type: functional
Summary of the method: (§3)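 Ke (nM) = [antagonist]/(IC50 ratio − 1). IC50 ratio is agonist IC50 with antagonist over the control IC50 in the same preparation. Antagonist preincubated 15 min. Agonists: DADLE in mouse vas deferens (δ); morphine (μ) and ethylketazocine (κ) in guinea pig ileum. n ≥ 3.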

[4] = target: Mu-type opioid receptor (Cavia porcellus) (UniProt P97266); experiment: Antagonist potency was determined as the ratio of [antagonist] to (IC50 ratio-1) for Opioid receptor mu 1; type: functional; summary of the method: as §3
[5] = target: Kappa-type opioid receptor (Cavia porcellus) (UniProt P41144); experiment: Opioid receptor kappa antagonistic activity was measured by the displacement of ethylketazocine in the guinea pig ileum at a concentration of 100 nM; type: functional, tissue-based; summary of the method: as §2
[6] = target: Kappa-type opioid receptor (Cavia porcellus) (UniProt P41144); experiment: Antagonist potency was determined as the ratio of [antagonist] to (IC50 ratio-1) for Opioid receptor kappa 1; type: functional; summary of the method: as §3
[7] = target: Mu-type opioid receptor (Cavia porcellus) (UniProt P97266); experiment: Opioid receptor mu 1 antagonistic activity was measured by the displacement of morphine in the guinea pig ileum at a concentration of 100 nM; type: functional, tissue-based; summary of the method: as §2
[8] = target: Delta-type opioid receptor (Mus musculus) (UniProt P32300); experiment: Opioid receptor delta antagonistic activity was measured by the displacement of DADLE in the mouse vas deferens at tha concentration of 200 nM; type: functional; summary of the method: as §1
[9] = target: Opioid receptors; delta & kappa (Homo sapiens) (UniProt P41145+P41143); experiment: Selectivity ratio was determined from Ke value of Opioid receptor kappa 1 and Opioid receptor delta 1; type: protein assay; conditions: Cavia porcellus
Summary of the method: (§4)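 Ratios of Ke values, μ/δ or κ/δ. Each Ke = [antagonist]/(IC50 ratio − 1). δ from DADLE in mouse vas deferens; μ (morphine) and κ (ethylketazocine) in guinea pig ileum. 15 min antagonist preincubation, n ≥ 3.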

[10] = target: Opioid receptors; mu & delta (Homo sapiens) (UniProt P41143+P35372); experiment: Selectivity ratio was determined from Ke value of Opioid receptor mu 1 and Opioid receptor delta 1; type: protein assay; conditions: Cavia porcellus; summary of the method: as §4
[11] = target: Mu-type opioid receptor (Cavia porcellus) (UniProt P97266); experiment: Opioid receptor mu antagonistic activity was measured by the displacement of morphine in the guinea pig ileum at a concentration of 100 nM; type: functional, tissue-based; summary of the method: as §2
[12] = target: Kappa-type opioid receptor (Cavia porcellus) (UniProt P41144); experiment: Opioid receptor kappa 1 antagonistic activity was measured by the displacement of ethylketazocine in the guinea pig ileum at a concentration of 200 nM; type: functional, tissue-based; summary of the method: as §2
[13] = target: T1, Mu-type opioid receptor (Cavia porcellus, UniProt P97266); experiment: Binding affinity was measured by the displacement of [3H]- DAMGO in guinea pig brain membrane of Opioid receptor mu 1; type: cell membranes
Summary of the method: (§5)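 Radioligand displacement from guinea pig brain membranes, modified Werling method. μ sites: [3H]DAMGO. δ sites: [3H]DADLE with 1 μM DAMGO. κ sites: [3H]ethylketazocine with 1 μM DAMGO.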

[14] = target: T2, Kappa-type opioid receptor (Cavia porcellus, UniProt P41144); experiment: Binding affinity was measured by the displacement of [3H]- EK in guinea pig brain membrane of Opioid receptor kappa 1; type: cell membranes; summary of the method: as §5
[15] = target: T2, Kappa-type opioid receptor; experiment: Binding affinity was measured by the displacement of [3H]- EK in guinea pig brain membrane of opioid receptor kappa; type: cell membranes; summary of the method: as §5
[16] = target: Kappa-type opioid receptor (Cavia porcellus) (UniProt P41144); experiment: Opioid receptor kappa antagonistic activity was measured by the displacement of ethylketazocine in the guinea pig ileum at a concentration of 200 nM; type: functional, tissue-based; summary of the method: as §2
[17] = target: T1, Mu-type opioid receptor; experiment: Binding affinity was measured by the displacement of [3H]- DAMGO in guinea pig brain membrane of opioid receptor mu; type: cell membranes; summary of the method: as §5
[18] = target: Mu-type opioid receptor (Cavia porcellus) (UniProt P97266); experiment: Opioid receptor mu 1 antagonistic activity was measured by the displacement of morphine in the guinea pig ileum at a concentration of 200 nM; type: functional, tissue-based; summary of the method: as §2
[19] = target: Mu-type opioid receptor (Cavia porcellus) (UniProt P97266); conditions: Ileum, 200 nM
[20] = target: Delta-type opioid receptor (Mus musculus) (UniProt P32300); experiment: Opioid receptor delta 1 antagonistic activity was measured by the displacement of DADLE in the mouse vas deferens at a concentration of 100 nM; type: functional; summary of the method: as §1
[21] = target: Delta-type opioid receptor (Mus musculus) (UniProt P32300); experiment: Opioid receptor delta antagonistic activity was measured by the displacement of DADLE in the mouse vas deferens at a concentration of 100 nM; type: functional; summary of the method: as §1
[22] = target: Mu-type opioid receptor (Cavia porcellus) (UniProt P97266); experiment: Opioid receptor mu antagonistic activity was measured by the displacement of morphine in the guinea pig ileum at a concentration of 200 nM; type: functional, tissue-based; summary of the method: as §2

T2 sequence (P41144 whole entry): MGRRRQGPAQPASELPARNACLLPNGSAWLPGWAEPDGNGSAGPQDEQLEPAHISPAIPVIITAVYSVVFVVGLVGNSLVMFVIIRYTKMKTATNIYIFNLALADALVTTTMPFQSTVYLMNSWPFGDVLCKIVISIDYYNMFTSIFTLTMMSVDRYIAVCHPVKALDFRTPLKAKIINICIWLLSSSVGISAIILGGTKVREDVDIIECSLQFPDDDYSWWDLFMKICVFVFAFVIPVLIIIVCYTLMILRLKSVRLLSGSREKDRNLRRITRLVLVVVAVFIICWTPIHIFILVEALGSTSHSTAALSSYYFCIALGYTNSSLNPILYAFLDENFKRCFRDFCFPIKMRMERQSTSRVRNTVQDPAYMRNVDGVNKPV
Sequence of Kappa-type opioid receptor (Cavia porcellus) (P41144 whole entry): as above
Sequence of Opioid receptors; mu & delta (Homo sapiens) (P35372 whole entry, looked up): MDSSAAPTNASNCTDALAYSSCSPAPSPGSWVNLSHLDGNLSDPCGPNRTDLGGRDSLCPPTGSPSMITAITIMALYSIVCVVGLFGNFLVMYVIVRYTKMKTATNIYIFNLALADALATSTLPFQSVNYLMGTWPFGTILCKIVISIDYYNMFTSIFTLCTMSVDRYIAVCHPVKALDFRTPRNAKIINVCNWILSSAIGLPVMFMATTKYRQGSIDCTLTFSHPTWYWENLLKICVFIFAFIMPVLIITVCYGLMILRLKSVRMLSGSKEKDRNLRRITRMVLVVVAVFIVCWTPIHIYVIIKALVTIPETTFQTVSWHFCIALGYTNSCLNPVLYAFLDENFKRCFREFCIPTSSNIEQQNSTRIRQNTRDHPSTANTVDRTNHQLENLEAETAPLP
Sequence of Opioid receptors; mu & delta (Homo sapiens) (P41143 whole entry, looked up): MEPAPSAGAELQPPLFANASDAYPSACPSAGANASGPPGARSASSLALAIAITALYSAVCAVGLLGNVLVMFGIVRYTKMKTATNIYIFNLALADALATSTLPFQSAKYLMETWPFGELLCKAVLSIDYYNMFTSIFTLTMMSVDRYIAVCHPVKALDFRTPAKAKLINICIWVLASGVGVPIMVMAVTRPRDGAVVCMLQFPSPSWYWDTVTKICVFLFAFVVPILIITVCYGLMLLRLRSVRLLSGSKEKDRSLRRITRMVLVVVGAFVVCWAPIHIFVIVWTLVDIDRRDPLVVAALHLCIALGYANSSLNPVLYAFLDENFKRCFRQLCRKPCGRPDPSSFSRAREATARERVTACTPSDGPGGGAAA
Sequence of Delta-type opioid receptor (Mus musculus) (P32300 whole entry): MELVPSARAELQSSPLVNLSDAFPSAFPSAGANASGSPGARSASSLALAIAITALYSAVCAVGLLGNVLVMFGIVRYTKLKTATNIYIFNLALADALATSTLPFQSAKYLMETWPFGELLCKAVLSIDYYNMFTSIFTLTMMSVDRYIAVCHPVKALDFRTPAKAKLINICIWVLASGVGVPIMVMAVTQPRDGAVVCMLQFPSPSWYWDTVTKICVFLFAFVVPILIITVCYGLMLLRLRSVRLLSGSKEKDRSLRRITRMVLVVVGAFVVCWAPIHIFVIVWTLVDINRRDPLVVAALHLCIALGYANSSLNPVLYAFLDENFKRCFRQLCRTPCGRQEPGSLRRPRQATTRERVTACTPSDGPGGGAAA
T1 sequence (P97266 whole entry): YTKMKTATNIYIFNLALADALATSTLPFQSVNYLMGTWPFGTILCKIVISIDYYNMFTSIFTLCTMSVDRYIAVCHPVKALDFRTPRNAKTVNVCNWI
Sequence of Mu-type opioid receptor (Cavia porcellus) (P97266 whole entry): as above
Sequence of Opioid receptors; delta & kappa (Homo sapiens) (P41143 whole entry, looked up): as the sequence (P41143 whole entry, looked up) above
Sequence of Opioid receptors; delta & kappa (Homo sapiens) (P41145 whole entry, looked up): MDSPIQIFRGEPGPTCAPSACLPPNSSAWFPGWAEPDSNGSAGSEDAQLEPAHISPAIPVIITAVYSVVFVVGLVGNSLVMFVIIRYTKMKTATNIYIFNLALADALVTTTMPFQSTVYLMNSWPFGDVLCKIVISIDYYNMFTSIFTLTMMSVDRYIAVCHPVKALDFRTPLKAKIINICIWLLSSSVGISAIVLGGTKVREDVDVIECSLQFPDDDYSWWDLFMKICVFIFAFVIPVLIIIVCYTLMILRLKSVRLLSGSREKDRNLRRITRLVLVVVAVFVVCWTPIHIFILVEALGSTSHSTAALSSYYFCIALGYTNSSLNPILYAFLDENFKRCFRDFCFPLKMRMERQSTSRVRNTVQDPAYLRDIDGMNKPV

Row | Compound | IC50 ratio [1] | IC50 ratio [2] | Ke [3] | Ke [4] | IC50 ratio [5] | Ke [6] | IC50 ratio [7] | IC50 ratio [8] | Selectivity ratio [9] | Selectivity ratio [10] | IC50 ratio [11] | IC50 ratio [12] | pKi [13] | pKi [14] | pKi [15] | IC50 ratio [16] | pKi [17] | IC50 ratio [18] | also measured
1 | COc1ccc2[nH]c3c(c2c1)C[C@@]1(O)[C@H]2Cc4ccc(O)c5c4[C@@]1(CCN2CC1CC1)[C@H]3O5 | 53 | 9.2 | 3.8 nM | > 63 nM | 9.2 | 12 nM | 2.6 | 53 | 3.2 | > 16 | 2.6 | – | – | – | – | – | – | – | –
2 | Oc1ccc2c3c1O[C@H]1c4[nH]c5ccc(F)cc5c4C[C@@]4(O)[C@@H](C2)N(CC2CC2)CC[C@]314 | 104 | – | 1.9 nM | 49 nM | – | 38 nM | – | 104 | 19 | 25 | – | 6.3 | 8.77 | 7.82 | 7.82 | 6.3 | 8.77 | 5.1 | IC50 ratio [19]: 5.1
3 | Cc1ccc2[nH]c3c(c2c1)C[C@@]1(O)[C@H]2Cc4ccc(O)c5c4[C@@]1(CCN2CC1CC1)[C@H]3O5 | 55.4 | 1.4 | 3.7 nM | > 167 nM | 1.4 | > 250 nM | 1.6 | 55.4 | > 68 | > 45 | 1.6 | – | – | – | – | – | – | – | –
4 | COc1cccc2c3c([nH]c12)[C@@H]1Oc2c(O)ccc4c2[C@@]12CCN(CC1CC1)[C@H](C4)[C@]2(O)C3 | – | 1.5 | 1.5 nM | 50 nM | 1.5 | > 185 nM | 3 | – | > 120 | 32 | 3 | – | 7.80 | 7.37 | 7.37 | – | 7.80 | – | IC50 ratio [20]: 66; IC50 ratio [21]: 66
5 | O=[N+]([O-])c1ccc2[nH]c3c(c2c1)C[C@@]1(O)[C@H]2Cc4ccc(O)c5c4[C@@]1(CCN2CC1CC1)[C@H]3O5 | 2.4 | – | 146 nM | > 230 nM | – | > 870 nM | – | 2.4 | > 5.6 | > 1.6 | – | 1.2 | – | – | – | 1.2 | – | 1.9 | IC50 ratio [22]: 1.9
